Test results: ChEMBL document CHEMBL4823321, “Improving the Adjuvanticity of Small Molecule Immune Potentiators Using Covalently Linked NF-κB Modulators” (ACS Med Chem Lett, 2021)
The source made the active and inactive calls. The rule behind the calls is not given here.

What was measured:
BMDC = assay: Modulator activity at NF-kappaB in C57BL/6 mouse BMDC cells assessed as increase in cell surface CD40 expression at 200 nM measured after 8 hrs by FACS analysis; format: cell-based; conditions: filed as modulator
Method in brief: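 Murine bone-marrow-derived dendritic cells incubated 8 h with compounds at 200 nM; cells stained for surface CD40 and quantified by flow cytometry.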

[1] = molecular target: TLR7 and TLR8 (Mus musculus) (UniProt P58681+P58682); assay: Agonist activity at TLR7/8 in mouse RAW-blue cells assessed as immune activation by measuring induction of NFkappaB activation at 500 nM measured after 24 hrs by quanti-blue SEAP reporter gene-based assay; format: cell-based; conditions: filed as agonist
Method in brief: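 RAW-Blue macrophages exposed to compounds at 500 nM for 24 h at 37 °C; NF-κB-driven reporter read-out; triplicate samples; one-way ANOVA against TLR7/8 SMIP.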

[2] = Toxicity in C57BL/6 mouse BMDC cells assessed as induction of inflammation by measuring increase in IL-6 secretion at 200 nM measured after 8 hrs by ELISA; format: cell-based; conditions: 0.2 µM
Method in brief: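 Murine bone-marrow-derived dendritic cells incubated 8 h with compounds at 200 nM; secreted IL-6 quantified by ELISA; triplicate; one-way ANOVA versus TLR7/8 SMIP.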

RAW264.7 [3] = assay: Antioxidant activity in mouse RAW264.7 cells assessed as reduction in intracellular ROS level measured after 16 hrs by CM-H2DCFDA based flow cytometry analysis relative to TLR7/8 SMIP; format: functional
Method in brief: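 RAW macrophages incubated with compounds for 16 h, then loaded with CM-H2DCFDA; intracellular ROS fluorescence quantified by flow cytometry.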

RAW264.7 [4] = assay: Inhibition of NO production in mouse RAW264.7 cells at 500 nM incubated for 16 hrs by Griess reagent based analysis; format: functional, cell-based
Method in brief: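 Nitrite measured with Griess reagent in supernatants of RAW macrophages incubated 16 h with 500 nM compounds; triplicate; one-way ANOVA versus TLR7/8 SMIP.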

RAW264.7 [5] = assay: Inhibition of COX-2 expression in mouse RAW264.7 cells at 500 nM incubated for 16 hrs by western blot analysis; format: functional, cell-based
Method in brief: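 After 16 h with 500 nM compounds, RAW macrophages were lysed; proteins separated by SDS-PAGE, transferred to membrane and probed with anti-COX-2 antibody; triplicate.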

RAW264.7 [6] = assay: Inhibition of iNOS expression in mouse RAW264.7 cells at 500 nM incubated for 16 hrs by western blot analysis; format: functional, cell-based
Splenocyte = assay: Induction of innate immunity in C57BL/6 mouse naive splenocyte assessed as increase in cell proliferation at 3 uM measured after 48 hrs by MTT assay; format: functional, tissue-based
Method in brief: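 Naive splenocytes incubated 48 h with compounds to assess proliferation.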

[7] = Systemic toxicity in CT26 cells xenografted BALB/c mouse tumor model assessed as increase in serum TNF-alpha level at 20 nmol, IT and measured after 2 hrs; format: cell-based; conditions: in vivo, other
Method in brief: (§1)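 Subcutaneous CT-26 tumors established for 11 days, then compounds given by peritumoral injection; serum collected 2 h later for TNF-α and IL-6.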

[8] = Systemic toxicity in CT26 cells xenografted BALB/c mouse tumor model assessed as increase in serum IL-6 level at 20 nmol, IT and measured after 2 hrs; format: cell-based; conditions: in vivo, other; method in brief: as §1
[9] = Systemic toxicity in CT26 cells xenografted BALB/c mouse tumor model assessed as reduction in white blood count in peripheral blood at 20 nmol, IT and measured after 24 hrs by hematological analysis; format: cell-based; conditions: in vivo, other
Method in brief: (§2)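 Subcutaneous CT-26 tumors established for 11 days, then compounds given peritumorally; peripheral blood collected 24 h later for hematological analysis of white blood cell and lymphocyte counts.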

CT26 = assay: Antitumor activity against mouse CT26 cells xenografted in BALB/c mouse assessed as survival rate at 20 nmol, IT administered on day 15,19 and 23 and measured on day 35; format: functional
Method in brief: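 Subcutaneous CT-26 colon carcinoma in mice. Once tumors were established at day 11, […], compounds were given by peritumoral injection, then three more injections every 4 days. Tumor size was measured every alternate day. Animals were euthanized when a tumor reached 20 mm in any linear dimension. Kaplan–Meier survival was followed until day 35.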

[10] = Systemic toxicity in CT26 cells xenografted BALB/c mouse tumor model assessed as reduction in lymphocyte count in peripheral blood at 20 nmol, IT and measured after 24 hrs by hematological analysis; format: cell-based; conditions: in vivo, other; method in brief: as §2
[11] = Systemic toxicity in C57BL/6 mouse assessed as increase in serum TNF-alpha level administered intramuscularly in presence of ovalbumin measured after 1 hr; conditions: in vivo, im
Method in brief: (§3)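 Mice vaccinated with ovalbumin admixed with adjuvant in PBS, i.m.; serum collected 1 h after injection for IL-6 and TNF-α; one-way ANOVA versus PBS control.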

Mus musculus [12] = assay: Immuno-adjuvant activity in C57BL/6 mouse assessed as increase in levels of anti-OVA Ig (A+G+M) administered intramuscularly on day 1 and as booster dose on day 14 in presence of ovalbumin and measured on day 28 by ELISA; format: functional, organism-based; conditions: time 28.0 day
Method in brief: (§4)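 Ovalbumin plus adjuvant in PBS given i.m., boosted on day 14; sera collected at sacrifice on day 28 and anti-OVA antibodies measured; one-way ANOVA versus PBS control.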

Mus musculus [13] = assay: Induction of T-cell immunity in C57BL/6 mouse splenocytes assessed as increase in CD3+CD8+ tetramer administered intramuscularly on day 1 and as booster dose on day 14 in presence of ovalbumin and SINFEKL MHC specific tetramer measured on day 28 by flow cytometric analysis; format: functional, cell-based; conditions: time 28.0 day
[14] = Systemic toxicity in C57BL/6 mouse assessed as increase in serum IL-6 level administered intramuscularly in presence of ovalbumin measured after 1 hr; conditions: in vivo, im; method in brief: as §3
Mus musculus [15] = assay: Immuno-adjuvant activity in C57BL/6 mouse assessed as increase in levels of anti-OVA IgG administered intramuscularly on day 1 and as booster dose on day 14 in presence of ovalbumin and measured on day 28 by ELISA; format: functional, organism-based; conditions: time 28.0 day; method in brief: as §4
Mus musculus [16] = assay: Immuno-adjuvant activity in C57BL/6 mouse assessed as increase in levels of anti-OVA IgA administered intramuscularly on day 1 and as booster dose on day 14 in presence of ovalbumin and measured on day 28 by ELISA; format: functional, organism-based; conditions: time 28.0 day

Sequence of TLR7 and TLR8 (Mus musculus) (P58681 whole entry, looked up): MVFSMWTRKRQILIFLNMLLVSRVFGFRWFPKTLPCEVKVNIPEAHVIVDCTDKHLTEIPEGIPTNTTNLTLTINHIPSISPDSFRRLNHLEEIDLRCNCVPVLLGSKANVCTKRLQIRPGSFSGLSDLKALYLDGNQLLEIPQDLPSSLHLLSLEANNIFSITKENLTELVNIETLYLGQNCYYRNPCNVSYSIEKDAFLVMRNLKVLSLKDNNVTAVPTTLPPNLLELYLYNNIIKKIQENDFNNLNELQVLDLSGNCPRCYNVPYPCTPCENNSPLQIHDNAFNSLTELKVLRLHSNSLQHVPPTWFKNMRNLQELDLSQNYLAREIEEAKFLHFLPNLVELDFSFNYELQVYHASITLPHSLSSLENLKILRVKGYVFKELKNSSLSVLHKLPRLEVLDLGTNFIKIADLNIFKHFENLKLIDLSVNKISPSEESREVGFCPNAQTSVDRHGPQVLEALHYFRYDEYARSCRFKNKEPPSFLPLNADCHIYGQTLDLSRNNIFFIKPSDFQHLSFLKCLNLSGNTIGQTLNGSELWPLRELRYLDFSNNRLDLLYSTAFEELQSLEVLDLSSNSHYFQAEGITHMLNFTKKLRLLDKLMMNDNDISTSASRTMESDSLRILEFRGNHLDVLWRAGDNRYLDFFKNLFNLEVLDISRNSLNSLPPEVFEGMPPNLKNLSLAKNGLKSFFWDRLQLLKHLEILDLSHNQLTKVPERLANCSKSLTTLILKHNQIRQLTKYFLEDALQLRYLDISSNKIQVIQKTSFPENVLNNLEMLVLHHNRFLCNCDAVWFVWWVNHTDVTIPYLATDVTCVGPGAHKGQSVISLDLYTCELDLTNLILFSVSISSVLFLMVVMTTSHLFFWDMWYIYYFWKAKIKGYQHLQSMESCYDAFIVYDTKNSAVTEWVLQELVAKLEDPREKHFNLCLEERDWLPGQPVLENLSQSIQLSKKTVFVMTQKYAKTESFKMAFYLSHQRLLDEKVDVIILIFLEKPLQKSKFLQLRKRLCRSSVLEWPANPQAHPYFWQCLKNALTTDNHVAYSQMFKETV
Sequence of TLR7 and TLR8 (Mus musculus) (P58682 whole entry, looked up): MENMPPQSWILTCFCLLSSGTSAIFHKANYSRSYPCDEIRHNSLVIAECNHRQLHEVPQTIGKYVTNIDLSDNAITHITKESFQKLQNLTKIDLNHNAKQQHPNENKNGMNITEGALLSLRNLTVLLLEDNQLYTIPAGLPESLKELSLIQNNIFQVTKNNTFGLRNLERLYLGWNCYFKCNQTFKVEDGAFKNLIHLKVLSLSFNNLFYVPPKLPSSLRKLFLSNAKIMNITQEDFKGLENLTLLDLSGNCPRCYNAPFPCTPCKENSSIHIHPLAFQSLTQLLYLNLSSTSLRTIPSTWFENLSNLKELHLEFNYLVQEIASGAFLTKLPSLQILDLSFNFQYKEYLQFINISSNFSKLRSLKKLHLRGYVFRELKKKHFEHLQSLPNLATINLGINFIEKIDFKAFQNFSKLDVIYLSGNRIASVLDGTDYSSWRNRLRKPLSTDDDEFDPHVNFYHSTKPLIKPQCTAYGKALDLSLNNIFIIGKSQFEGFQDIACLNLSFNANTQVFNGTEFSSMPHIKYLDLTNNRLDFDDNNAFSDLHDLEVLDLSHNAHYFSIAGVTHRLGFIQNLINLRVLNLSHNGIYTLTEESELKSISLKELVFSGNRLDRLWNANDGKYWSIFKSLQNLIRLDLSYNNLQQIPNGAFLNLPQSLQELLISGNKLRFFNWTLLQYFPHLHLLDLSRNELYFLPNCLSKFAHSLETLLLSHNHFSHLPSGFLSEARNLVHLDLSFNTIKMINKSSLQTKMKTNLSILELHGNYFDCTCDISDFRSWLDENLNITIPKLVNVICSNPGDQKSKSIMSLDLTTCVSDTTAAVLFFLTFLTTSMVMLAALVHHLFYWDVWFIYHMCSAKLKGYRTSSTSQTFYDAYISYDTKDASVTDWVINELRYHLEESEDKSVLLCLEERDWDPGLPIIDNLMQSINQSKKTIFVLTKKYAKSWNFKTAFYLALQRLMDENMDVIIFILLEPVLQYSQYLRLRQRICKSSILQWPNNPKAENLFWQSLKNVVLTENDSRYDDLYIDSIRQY

Row | Structure (SMILES) | Activity (BMDC) | Activity [1] | Activity [2] | inhibition (INH) (RAW264.7 [3]) [%] | inhibition (RAW264.7 [4]) | inhibition (RAW264.7 [5]) | inhibition (RAW264.7 [6]) | Activity (Splenocyte) | Activity [7] | Activity [8] | Activity [9] | Survival (CT26; time 35 day) [%] | Activity [10] | Activity [11] | Activity (Mus musculus [12]) | Activity (Mus musculus [13]) | Activity [14] | Activity (Mus musculus [15]) | Activity (CT26; time 35.0 day) | Activity (Mus musculus [16])
1 | CCCCc1nc2c(N)nc3ccccc3c2n1Cc1ccc(CNC(=O)NCCCNC(=O)/C=C/c2ccc(O)c(OC)c2)cc1 | Active | Active | Non-Toxic | 50 | Active | inactive | Active | Active | Toxic | Toxic | Toxic | 80 | Toxic | – | – | – | – | – | – | –
2 | CCOCc1nc2c(N)nc3ccccc3c2n1CC(C)(C)O [RESIQUIMOD] | – | – | – | – | – | – | – | – | Toxic | Toxic | Toxic | – | Toxic | – | – | – | – | – | – | –
3 | CCCCc1nc2c(N)nc3ccccc3c2n1Cc1ccc(CNC(=O)NCCc2ccc(O)c(O)c2)cc1 | Active | Active | Non-Toxic | 50 | Active | inactive | Active | Active | Non-Toxic | Non-Toxic | Non-Toxic | – | Non-Toxic | Non-Toxic | Active | inactive | Non-Toxic | Active | – | –
4 | CCCCc1nc2c(N)nc3ccccc3c2n1Cc1ccc(CNC(=O)c2ccc(-c3cccc(O)c3)cc2O)cc1 | Active | Active | Toxic | 50 | Active | inactive | Active | Active | Non-Toxic | Non-Toxic | Non-Toxic | – | Non-Toxic | – | – | – | – | – | – | –
5 | CCCCc1nc2c(N)nc3ccccc3c2n1Cc1ccccc1 | Active | Active | Toxic | – | – | – | – | Active | Toxic | Toxic | Toxic | – | Toxic | – | – | – | – | – | – | –
6 | CCCCCCCCCCCCCCCCCC(=O)NCCCCOn1c(CCCC)nc2c(N)nc3ccccc3c21 [TELRATOLIMOD] | – | – | – | – | – | – | – | – | Non-Toxic | Non-Toxic | Non-Toxic | – | Non-Toxic | – | – | – | – | – | – | –
7 | CCCCc1nc2c(N)nc3ccccc3c2n1Cc1ccc(CNC(=O)c2cccc(-c3cccc(O)c3)c2)cc1 | Active | Active | Non-Toxic | 50 | Active | inactive | Active | Active | Non-Toxic | Non-Toxic | Non-Toxic | – | Non-Toxic | Non-Toxic | – | inactive | Non-Toxic | – | – | –
8 | CCCCc1nc2c(N)nc3ccccc3c2n1Cc1ccc(CNC(=O)c2cc(-c3ccc(O)cc3)ccc2O)cc1 | Active | Active | Toxic | 50 | Active | inactive | Active | Active | – | Non-Toxic | – | – | Non-Toxic | – | – | – | – | – | – | –
9 | CCCCc1nc2c(N)nc3ccccc3c2n1Cc1ccc(CNC(=O)NCCCCCC(=O)NCc2ccc(O)c(OC)c2)cc1 | Active | Active | Non-Toxic | 50 | Active | inactive | Active | Active | Non-Toxic | Non-Toxic | Non-Toxic | – | Non-Toxic | Non-Toxic | Active | inactive | Non-Toxic | Active | Active | Active
